Results published in ChEMBL document CHEMBL3352045, “Ionic liquid catalyzed synthesis of 2-(indole-3-yl)-thiochroman-4-ones and their novel antifungal activities” (2015).
In brackets after ≈: the same amount, converted by molar mass.

Tests used:
Format in all cases: functional
Nannizzia gypsea = test: Antifungal activity against Microsporum gypseum after 2 to 7 days by serial plate dilution method
Outline: (§1)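 Compounds dissolved as DMSO stocks and serially diluted in RPMI 1640 buffered with MOPS, giving final concentrations of 128–0.25. Individual fungal inoculum added to each well. Incubated in triplicate at 37 °C for 2–7 days. MIC read as the lowest concentration with no visible growth. Amphotericin B and fluconazole served as positive controls.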

Candida albicans = test: Antifungal activity against Candida albicans after 2 to 7 days by serial plate dilution method; outline: as §1
Cryptococcus neoformans = test: Antifungal activity against Cryptococcus neoformans after 2 to 7 days by serial plate dilution method; outline: as §1
Epidermophyton floccosum = test: Antifungal activity against Epidermophyton floccosum after 2 to 7 days by serial plate dilution method; outline: as §1
Mucor racemosus = test: Antifungal activity against Mucor racemosus after 2 to 7 days by serial plate dilution method

O=C1CC(c2c[nH]c3ccccc23)Sc2ccc(F)cc21 (stereo not given)
MIC (Nannizzia gypsea): 32 µg/mL (≈ 108 µM)
MIC (Candida albicans): 128 µg/mL (≈ 430 µM)
MIC (Cryptococcus neoformans): 64 µg/mL (≈ 215 µM)
MIC (Epidermophyton floccosum): 32 µg/mL (≈ 108 µM)
MIC (Mucor racemosus): 32 µg/mL (≈ 108 µM)

Cc1ccc2c(c1)C(=O)CC(c1c[nH]c3ccccc13)S2 (stereo not given)
MIC (Nannizzia gypsea): > 128 µg/mL
MIC (Candida albicans): 128 µg/mL (≈ 436 µM)
MIC (Cryptococcus neoformans): 32 µg/mL (≈ 109 µM)
MIC (Epidermophyton floccosum): > 128 µg/mL
MIC (Mucor racemosus): 128 µg/mL (≈ 436 µM)

O=C1CC(c2c[nH]c3ccccc23)Sc2ccc(Cl)cc21 (stereo not given)
MIC (Nannizzia gypsea): 64 µg/mL (≈ 204 µM)
MIC (Candida albicans): 64 µg/mL (≈ 204 µM)
MIC (Cryptococcus neoformans): 32 µg/mL (≈ 102 µM)
MIC (Epidermophyton floccosum): 32 µg/mL (≈ 102 µM)
MIC (Mucor racemosus): 64 µg/mL (≈ 204 µM)

O=C1CC(c2c[nH]c3ccc(Cl)cc23)Sc2ccc(Cl)cc21 (stereo not given)
MIC (Nannizzia gypsea): 16 µg/mL (≈ 45.9 µM)
MIC (Candida albicans): 64 µg/mL (≈ 184 µM)
MIC (Cryptococcus neoformans): 4 µg/mL (≈ 11.5 µM)
MIC (Epidermophyton floccosum): 8 µg/mL (≈ 23 µM)
MIC (Mucor racemosus): 8 µg/mL (≈ 23 µM)

Cn1cc(C2CC(=O)c3cc(Cl)ccc3S2)c2ccccc21 (stereo not given)
MIC (Nannizzia gypsea): 128 µg/mL (≈ 390 µM)
MIC (Candida albicans): 64 µg/mL (≈ 195 µM)
MIC (Cryptococcus neoformans): 128 µg/mL (≈ 390 µM)
MIC (Epidermophyton floccosum): 128 µg/mL (≈ 390 µM)
MIC (Mucor racemosus): 32 µg/mL (≈ 97.6 µM)

O=C1CC(c2c[nH]c3ccccc23)Sc2c(F)cccc21 (stereo not given)
MIC (Nannizzia gypsea): 8 µg/mL (≈ 26.9 µM)
MIC (Candida albicans): 32 µg/mL (≈ 108 µM)
MIC (Cryptococcus neoformans): 16 µg/mL (≈ 53.8 µM)
MIC (Epidermophyton floccosum): 8 µg/mL (≈ 26.9 µM)
MIC (Mucor racemosus): 32 µg/mL (≈ 108 µM)

O=C1CC(c2c[nH]c3ccc(Cl)cc23)Sc2c(F)cccc21 (stereo not given)
MIC (Nannizzia gypsea): 8 µg/mL (≈ 24.1 µM)
MIC (Candida albicans): 32 µg/mL (≈ 96.4 µM)
MIC (Cryptococcus neoformans): 4 µg/mL (≈ 12.1 µM)
MIC (Epidermophyton floccosum): 4 µg/mL (≈ 12.1 µM)
MIC (Mucor racemosus): 8 µg/mL (≈ 24.1 µM)

O=C1CC(c2c[nH]c3ccc(O)cc23)Sc2c(F)cccc21 (stereo not given)
MIC (Nannizzia gypsea): 16 µg/mL (≈ 51.1 µM)
MIC (Candida albicans): 16 µg/mL (≈ 51.1 µM)
MIC (Cryptococcus neoformans): 8 µg/mL (≈ 25.5 µM)
MIC (Epidermophyton floccosum): 4 µg/mL (≈ 12.8 µM)
MIC (Mucor racemosus): 16 µg/mL (≈ 51.1 µM)

Cc1cccc2c1SC(c1c[nH]c3ccccc13)CC2=O (stereo not given)
MIC (Nannizzia gypsea): 64 µg/mL (≈ 218 µM)
MIC (Candida albicans): 64 µg/mL (≈ 218 µM)
MIC (Cryptococcus neoformans): 64 µg/mL (≈ 218 µM)
MIC (Epidermophyton floccosum): 128 µg/mL (≈ 436 µM)
MIC (Mucor racemosus): 64 µg/mL (≈ 218 µM)

Cc1cccc2c1SC(c1cn(C)c3ccccc13)CC2=O (stereo not given)
MIC (Nannizzia gypsea): 32 µg/mL (≈ 104 µM)
MIC (Candida albicans): 128 µg/mL (≈ 416 µM)
MIC (Cryptococcus neoformans): 32 µg/mL (≈ 104 µM)
MIC (Epidermophyton floccosum): 64 µg/mL (≈ 208 µM)
MIC (Mucor racemosus): 64 µg/mL (≈ 208 µM)

Cn1cc(C2CC(=O)c3cccc(Cl)c3S2)c2ccccc21 (stereo not given)
MIC (Nannizzia gypsea): 32 µg/mL (≈ 97.6 µM)
MIC (Candida albicans): 32 µg/mL (≈ 97.6 µM)
MIC (Cryptococcus neoformans): 64 µg/mL (≈ 195 µM)
MIC (Epidermophyton floccosum): 32 µg/mL (≈ 97.6 µM)
MIC (Mucor racemosus): 32 µg/mL (≈ 97.6 µM)

Cc1cc2c(cc1F)SC(c1c[nH]c3ccccc13)CC2=O (stereo not given)
MIC (Nannizzia gypsea): 64 µg/mL (≈ 206 µM)
MIC (Candida albicans): > 128 µg/mL
MIC (Cryptococcus neoformans): 64 µg/mL (≈ 206 µM)
MIC (Epidermophyton floccosum): 64 µg/mL (≈ 206 µM)
MIC (Mucor racemosus): 128 µg/mL (≈ 411 µM)

Cc1cc(C)c2c(c1)C(=O)CC(c1c[nH]c3ccccc13)S2 (stereo not given)
MIC (Nannizzia gypsea): 64 µg/mL (≈ 208 µM)
MIC (Candida albicans): 64 µg/mL (≈ 208 µM)
MIC (Cryptococcus neoformans): 32 µg/mL (≈ 104 µM)
MIC (Epidermophyton floccosum): 128 µg/mL (≈ 416 µM)
MIC (Mucor racemosus): 128 µg/mL (≈ 416 µM)

Cc1cc(C)c2c(c1)C(=O)CC(c1c[nH]c3ccc(Cl)cc13)S2 (stereo not given)
MIC (Nannizzia gypsea): 16 µg/mL (≈ 46.8 µM)
MIC (Candida albicans): 32 µg/mL (≈ 93.6 µM)
MIC (Cryptococcus neoformans): 16 µg/mL (≈ 46.8 µM)
MIC (Epidermophyton floccosum): 16 µg/mL (≈ 46.8 µM)
MIC (Mucor racemosus): 32 µg/mL (≈ 93.6 µM)

Cc1cc(C)c2c(c1)C(=O)CC(c1c[nH]c3ccc(O)cc13)S2 (stereo not given)
MIC (Nannizzia gypsea): 16 µg/mL (≈ 49.5 µM)
MIC (Candida albicans): 64 µg/mL (≈ 198 µM)
MIC (Cryptococcus neoformans): 16 µg/mL (≈ 49.5 µM)
MIC (Epidermophyton floccosum): 16 µg/mL (≈ 49.5 µM)
MIC (Mucor racemosus): 32 µg/mL (≈ 98.9 µM)

C[C@@H]1[C@H](O)[C@@H](C)/C=C/C=C/C=C/C=C/C=C/C=C/C=C/[C@H](O[C@@H]2O[C@H](C)[C@@H](O)[C@H](N)[C@@H]2O)C[C@@H]2O[C@](O)(C[C@@H](O)C[C@@H](O)[C@H](O)CC[C@@H](O)C[C@@H](O)CC(=O)O[C@H]1C)C[C@H](O)[C@H]2C(=O)O [AMPHOTERICIN B]
MIC (Nannizzia gypsea): 2 µg/mL (≈ 2.16 µM)
MIC (Candida albicans): 2 µg/mL (≈ 2.16 µM)
MIC (Cryptococcus neoformans): 4 µg/mL (≈ 4.33 µM)
MIC (Epidermophyton floccosum): 2 µg/mL (≈ 2.16 µM)
MIC (Mucor racemosus): 4 µg/mL (≈ 4.33 µM)

OC(Cn1cncn1)(Cn1cncn1)c1ccc(F)cc1F [FLUCONAZOLE]
MIC (Nannizzia gypsea): 64 µg/mL (≈ 209 µM)
MIC (Candida albicans): 32 µg/mL (≈ 104 µM)
MIC (Cryptococcus neoformans): 8 µg/mL (≈ 26.1 µM)
MIC (Epidermophyton floccosum): 32 µg/mL (≈ 104 µM)
MIC (Mucor racemosus): 32 µg/mL (≈ 104 µM)
